Experimental data from ChEMBL document CHEMBL1782048, “Novel 1-(2-aminopyrazin-3-yl)methyl-2-thioureas as potent inhibitors of mitogen-activated protein kinase-activated protein kinase 2 (MK-2)” (Bioorg Med Chem Lett, 2009).

What was measured:
[1] = Half life in rat; format: ADME, organism-based; conditions: in vivo
[2] = Clearance in rat; format: ADME, organism-based; conditions: in vivo
[3] = target: T1, MAP kinase-activated protein kinase 5 (Homo sapiens) (UniProt Q8IW41); assay: Inhibition of MK5 at 1 uM
T1 sequence (whole entry): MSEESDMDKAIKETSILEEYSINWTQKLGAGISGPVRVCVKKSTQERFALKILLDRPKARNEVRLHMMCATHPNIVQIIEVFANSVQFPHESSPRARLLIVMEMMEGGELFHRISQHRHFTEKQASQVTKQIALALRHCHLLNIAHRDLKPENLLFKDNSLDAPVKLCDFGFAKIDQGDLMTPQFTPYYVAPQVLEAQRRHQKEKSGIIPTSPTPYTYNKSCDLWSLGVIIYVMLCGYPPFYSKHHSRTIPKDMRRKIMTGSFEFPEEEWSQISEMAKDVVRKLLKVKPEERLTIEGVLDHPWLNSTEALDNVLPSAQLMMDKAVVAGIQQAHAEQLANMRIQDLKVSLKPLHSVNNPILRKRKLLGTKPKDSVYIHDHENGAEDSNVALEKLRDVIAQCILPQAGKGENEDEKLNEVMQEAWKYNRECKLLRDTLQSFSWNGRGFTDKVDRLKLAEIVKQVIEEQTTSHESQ

THP-1 = assay: Inhibition of LPS-induced TNFalpha production in human THP1 cells after 4 hrs by ELISA; conditions: THP-1, 4 h
Rattus norvegicus = organism: Rattus norvegicus; assay: Normalized AUC in rat; format: ADME, organism-based; conditions: in vivo
[4] = Oral bioavailability AUC in rat; format: ADME, organism-based; conditions: in vivo
Mus musculus = assay: Antiinflammatory activity in BALB/c mouse assessed as inhibition of LPS-stimulated TNFalpha production at 10 mg/kg, iv after 1.5 hrs; format: functional
Outline: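 Female Balb/c mice, 12 weeks old, dosed iv at 10 mg/kg in DMSO/Cremophor/saline (or vehicle alone) just before injection of 10 µg/mouse LPS (E. coli serotype 0111:B4) plus 800 mg/kg D-galactosamine in saline. Animals euthanized 90 min later; plasma TNF measured by ELISA.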

[5] = target: MAP kinase-activated protein kinase 2 (Homo sapiens, UniProt P49137); assay: Inhibition of MK2 using biotin-LCAYSRALSRQLSSGVSEIRH substrate
Sequence of MAP kinase-activated protein kinase 2 (P49137 whole entry): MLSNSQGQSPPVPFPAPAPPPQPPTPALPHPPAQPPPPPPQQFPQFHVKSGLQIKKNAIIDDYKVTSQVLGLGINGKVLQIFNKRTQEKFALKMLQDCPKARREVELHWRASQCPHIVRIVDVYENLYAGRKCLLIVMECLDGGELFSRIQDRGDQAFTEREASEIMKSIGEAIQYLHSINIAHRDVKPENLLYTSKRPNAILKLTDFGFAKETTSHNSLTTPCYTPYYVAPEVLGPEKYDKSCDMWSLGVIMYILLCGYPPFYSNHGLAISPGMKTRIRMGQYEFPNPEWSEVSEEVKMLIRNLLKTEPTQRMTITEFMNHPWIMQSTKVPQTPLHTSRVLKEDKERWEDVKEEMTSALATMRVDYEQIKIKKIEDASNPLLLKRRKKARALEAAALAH

[6] = Inhibition of AMPK at 10 uM
[7] = target: Ribosomal protein S6 kinase alpha-1 (Homo sapiens) (UniProt Q15418); assay: Inhibition of RPS6KA1 at 10 uM
Sequence of Ribosomal protein S6 kinase alpha-1 (Homo sapiens) (Q15418 whole entry): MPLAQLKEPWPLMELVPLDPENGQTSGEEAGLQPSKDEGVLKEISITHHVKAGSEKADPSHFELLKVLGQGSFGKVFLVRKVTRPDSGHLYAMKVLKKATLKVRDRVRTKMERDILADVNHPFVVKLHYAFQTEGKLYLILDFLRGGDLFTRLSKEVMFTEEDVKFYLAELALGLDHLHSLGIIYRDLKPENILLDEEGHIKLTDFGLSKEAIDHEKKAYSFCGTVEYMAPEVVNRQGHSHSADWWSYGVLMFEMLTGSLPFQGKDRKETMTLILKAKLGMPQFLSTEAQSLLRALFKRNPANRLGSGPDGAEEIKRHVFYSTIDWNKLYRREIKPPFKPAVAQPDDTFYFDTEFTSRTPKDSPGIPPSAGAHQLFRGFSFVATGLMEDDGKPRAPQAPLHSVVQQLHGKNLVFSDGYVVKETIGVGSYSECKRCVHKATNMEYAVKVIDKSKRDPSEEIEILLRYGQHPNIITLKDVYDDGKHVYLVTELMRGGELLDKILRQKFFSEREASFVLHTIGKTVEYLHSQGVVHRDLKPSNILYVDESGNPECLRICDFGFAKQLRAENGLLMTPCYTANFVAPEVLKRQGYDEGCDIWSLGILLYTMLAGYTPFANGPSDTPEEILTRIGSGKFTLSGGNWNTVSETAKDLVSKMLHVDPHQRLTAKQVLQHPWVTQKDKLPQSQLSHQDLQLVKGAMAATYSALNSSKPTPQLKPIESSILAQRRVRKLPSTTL

[8] = target: Ribosomal protein S6 kinase alpha-5 (Homo sapiens) (UniProt O75582); assay: Inhibition of RPS6KA5 at 10 uM
Sequence of Ribosomal protein S6 kinase alpha-5 (Homo sapiens) (O75582 whole entry, looked up): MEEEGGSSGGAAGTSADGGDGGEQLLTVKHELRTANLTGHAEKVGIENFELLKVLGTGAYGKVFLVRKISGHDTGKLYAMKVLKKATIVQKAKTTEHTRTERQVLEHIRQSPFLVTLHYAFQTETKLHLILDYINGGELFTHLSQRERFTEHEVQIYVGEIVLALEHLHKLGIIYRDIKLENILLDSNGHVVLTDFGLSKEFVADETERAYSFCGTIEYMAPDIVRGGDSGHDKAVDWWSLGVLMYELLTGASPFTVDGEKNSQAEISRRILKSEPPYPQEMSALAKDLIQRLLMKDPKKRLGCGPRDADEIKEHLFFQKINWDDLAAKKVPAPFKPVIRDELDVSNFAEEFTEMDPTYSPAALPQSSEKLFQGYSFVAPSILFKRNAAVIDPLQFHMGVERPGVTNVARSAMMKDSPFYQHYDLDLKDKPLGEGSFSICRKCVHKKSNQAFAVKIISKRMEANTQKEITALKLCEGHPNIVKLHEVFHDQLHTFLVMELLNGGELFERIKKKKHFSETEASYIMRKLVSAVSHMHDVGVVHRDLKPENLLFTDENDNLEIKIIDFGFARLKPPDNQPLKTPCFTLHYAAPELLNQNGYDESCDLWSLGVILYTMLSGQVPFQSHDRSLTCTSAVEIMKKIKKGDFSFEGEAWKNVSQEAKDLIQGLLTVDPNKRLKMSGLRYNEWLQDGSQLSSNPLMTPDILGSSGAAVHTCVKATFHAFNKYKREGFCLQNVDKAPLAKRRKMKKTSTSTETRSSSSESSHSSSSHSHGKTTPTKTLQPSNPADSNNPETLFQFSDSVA

| Structure (SMILES) | IC50 [5] [µM] | further results |
| --- | --- | --- |
| CCCc1cnc(N)c(CNC(=S)Nc2ccc3[nH]c(=O)oc3c2)n1 | – | half-life [1]: 18 min; clearance [2]: 12.9 mL/min/kg; inhibition [3]: > 70%; IC50 (THP-1): 0.75 µM; AUC/dose (Rattus norvegicus): 0.3 µM·kg·h/mg; bioavailability [4]: 8%; inhibition in vivo at 10 mg/kg (Mus musculus): 70% |
| Cc1cnc(N)c(CNC(=S)Nc2ccc(NC(=O)c3ccccc3)cc2)n1 | 0.58 | – |
| Cc1cnc(N)c(CNC(=S)Nc2ccc3[nH]c(=O)[nH]c3c2)n1 | 15 | – |
| CC(C)(C)NC(=O)Nc1ccc(NC(=S)NCc2nc(C3CC3)cnc2N)cc1 | – | IC50 (THP-1): 1.4 µM |
| Cc1cnc(N)c(CNC(=S)Nc2ccc(NC(=O)Oc3ccccc3)cc2)n1 | 0.73 | – |
| Cc1cnc(N)c(CNC(=S)Nc2ccc3c(c2)CC(=O)N3)n1 | 27 | – |
| Nc1ncc(Cl)nc1CNC(=S)NC1CCCC1 | 53 | – |
| CC(C)(C)NC(=S)NCc1nc(Cl)cnc1N | 2.5 | – |
| Nc1ncc(Cl)nc1CNC(=S)NC1CC1 | 12 | – |
| CCN(CC)CCCNC(=S)NCc1nc(Cl)cnc1N | > 50 | – |
| CN(C)c1nc(N)c(CNC(=S)Nc2ccccc2)nc1Cl | > 50 | – |
| Cc1cnc(N)c(CNC(=S)Nc2ccc3c(c2)[nH]c(=O)n3C)n1 | > 20 | – |
| Nc1ncc(Cl)nc1CNC(=S)NC1CCCCCC1 | 35 | – |
| Cc1cnc(N)c(CNC(=S)Nc2ccc(NC(=O)Cc3ccccc3)cc2)n1 | 3.8 | – |
| CCc1cnc(N)c(CNC(=S)Nc2ccc(NC(=O)OC(C)(C)C)cc2)n1 | – | IC50 (THP-1): 4 µM |
| Nc1ncc(C2CC2)nc1CNC(=S)Nc1ccc2[nH]c(=O)oc2c1 | 0.015 | IC50 (THP-1): 1.7 µM; inhibition in vivo at 10 mg/kg (Mus musculus): 75% |
| CSc1nc(N)c(CNC(=S)Nc2ccccc2)nc1Cl | > 50 | – |
| Cc1cnc(N)c(CNC(=S)Nc2ccc3[nH]c(=O)sc3c2)n1 | 15 | – |
| Cc1cnc(N)c(CNC(=S)Nc2ccc3oc(=O)[nH]c3c2)n1 | 14 | – |
| CCCCc1cnc(N)c(CNC(=S)Nc2ccc3[nH]c(=O)oc3c2)n1 | – | IC50 (THP-1): 3.8 µM |
| CCOc1nc(N)c(CNC(=S)Nc2ccccc2)nc1Cl | > 50 | – |
| CC(C)(C)OC(=O)Nc1ccc(NC(=S)NCc2nc(C3CC3)cnc2N)cc1 | – | IC50 (THP-1): 3.2 µM |

Second part, led by results:

| IC50 [5] [µM] | Structure (SMILES) | further results |
| --- | --- | --- |
| 3.6 | Cc1ccccc1NC(=S)NCc1nc(Cl)cnc1N | – |
| 11.3 | Nc1ncc(Cl)nc1CNC(=S)Nc1cccc(Cl)c1 | – |
| > 50 | Nc1ncc(Cl)nc1CNC(=S)NCCc1ccccc1 | – |
| > 50 | Nc1ncc(C(F)(F)F)nc1CNC(=S)Nc1ccccc1 | – |
| 91 | Nc1ncc(Cl)nc1CNC(=S)NC(=O)c1ccccc1 | – |
| > 20 | Nc1ncc(Cl)nc1CNC(=S)Nc1ccccc1-c1ccccc1 | – |
| 40 | Nc1ncc(Cl)nc1CNC(=S)Nc1ccc(Cl)c(Cl)c1 | – |
| 13 | CC(C)NC(=S)NCc1nc(Cl)cnc1N | – |
| 3.7 | Nc1ncc(Cl)nc1CNC(=S)Nc1ccc(Cl)cc1 | – |
| 2 | Nc1ccc(NC(=S)NCc2nc(Cl)cnc2N)cc1 | – |
| 3.1 | Nc1ncc(Cl)nc1CNC(=S)Nc1ccc(Br)cc1 | – |
| 0.045 | CCCc1cnc(N)c(CNC(=S)Nc2ccc(NC(=O)OC(C)(C)C)cc2)n1 | half-life [1]: 48 min; clearance [2]: 2.5 mL/min/kg; IC50 (THP-1): 3 µM; inhibition [6]: > 70%; AUC/dose (Rattus norvegicus): 3.3 µM·kg·h/mg; inhibition [7]: > 70%; bioavailability [4]: 19%; inhibition in vivo at 10 mg/kg (Mus musculus): 62%; inhibition [8]: > 70% |
| > 40 | Nc1ncc(Cl)nc1CNC(=S)Nc1ccc(-n2cnnn2)cc1 | – |
| 4.3 | Nc1ncc(Cl)nc1CNC(=S)Nc1ccc(Cl)cc1Cl | – |
| 9.3 | Cc1cccc(NC(=S)NCc2nc(Cl)cnc2N)c1 | – |
| 2.7 | Cc1ccc(NC(=S)NCc2nc(Cl)cnc2N)cc1 | – |
| 1.1 | Nc1ncc(Cl)nc1CNC(=S)Nc1ccccc1Cl | – |
| 2 | Nc1ncc(Cl)nc1CNC(=S)Nc1ccccc1F | – |
| 27 | Nc1ncc(Cl)nc1CNC(=S)Nc1cc(Cl)cc(Cl)c1 | – |
| 36 | Nc1ncc(Cl)nc1CNC(=S)NCc1ccccc1 | – |
| 3.2 | Nc1ncc(Cl)nc1CNC(=S)Nc1cccc2ccccc12 | – |
